According to ChEMBL document CHEMBL1134385, “Flexible estrogen receptor modulators: design, synthesis, and antagonistic effects in human MCF-7 breast cancer cells” (J Med Chem, 2001):

Experiments:
[1] = tested on: MCF7; experiment: Antiproliferative activity against Human MCF-7 Breast cancer cell line in vitro.; format: functional, cell-based
Method in brief: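 MCF-7 cells grown in Eagle's MEM with 10% fetal calf serum and 1% nonessential amino acids, 5% CO2. Seeded at 1.5×10^4 per well, 24 h at 37 °C, then dosed from ethanol stocks over 1 nM-100 μM (vehicle 1% v/v) for 72 h. MTT at 1 mg/mL final, 2 h in the dark, DMSO solubilization, A570. Viability relative to vehicle control; IC50 from triplicate means.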

[2] = target: Estrogen receptor (Homo sapiens, UniProt Q92731+P03372); experiment: Binding affinity for estrogen receptor.; format: protein assay

**Q.** How did the IC50 [1] turn out when CC/C(=C(\Cc1ccccc1)c1ccc(OCN(C)C)cc1)c1ccccc1 was run?
**A.** Its IC50 is 21.7 µM.

**Q.** And the Ki [2]?
**A.** The Ki was 0.503 µM.
